Data published in ChEMBL document CHEMBL1128374, “Preparation and in vitro activities of ethers of [D-serine]8-cyclosporin” (J Med Chem, 1995).
≈ marks a conversion by molar mass, not a printed value.

Tests used:
Type in all cases: functional
Mus musculus [1] = organism: Mus musculus; experiment: In vitro inhibition of interleukin-2 (IL-2) production induced by stimulating lymphocytes derived from mouse spleens with the […]; settings: Spleen
Outline: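 Compounds added with concanavalin A to the primary culture; supernatants collected at 48 h. IL-2 content measured by growth of IL-2-dependent CTLL cells, read as tritiated thymidine incorporation after 48 h. IC50 determined, with cyclosporin A run in parallel.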

Mus musculus [2] = organism: Mus musculus; experiment: In vitro efficacy to suppress lymphocyte proliferation as measured by the incorporation of a labeled precursor ([3H]- thymidine) into DNA in Mixed Lymphocyte reaction (MLR).
Outline: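 Cells from spleens of female CBA mice aged 8–10 weeks (ca. 5 x 10^5). Compounds made up at 20 mg/mL in 9:1 (v/v) ethanol/Tween 80, then diluted in saline before adding to medium. Four concentrations per compound across 1.8–1000 ng/mL, in triplicate cultures. IC50 is the calculated concentration giving 50% inhibition of proliferation. Cyclosporin A run in parallel as control.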

Mus musculus [3] = organism: Mus musculus; experiment: In vitro efficacy on humoral immune response by Mishell-Dutton assay (MD).
Outline: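 Spleen lymphocytes from female OF1 mice (ca. 10 x 10^6) cultured 3 days with sheep erythrocytes (ca. 30 x 10^6) and test compound. Cells then plated on agar with fresh erythrocytes; plaques form by complement lysis. Read-out is the count of antibody-producing plaque-forming cells. Cyclosporin A run in parallel.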

SMILES | IC50 (Mus musculus [1]) [µg/mL] | IC50 (Mus musculus [2]) [µg/mL] | IC50 (Mus musculus [3]) [µg/mL]
C/C=C/C[C@@H](C)[C@@H](O)[C@H]1C(=O)N[C@@H](CC)C(=O)N(C)CC(=O)N(C)[C@@H](CC(C)C)C(=O)N[C@@H](C(C)C)C(=O)N(C)[C@@H](CC(C)C)C(=O)N[C@@H](C)C(=O)N[C@H](COCCNS(=O)(=O)c2cccc3c(N(C)C)cccc23)C(=O)N(C)[C@@H](CC(C)C)C(=O)N(C)[C@@H](CC(C)C)C(=O)N(C)[C@@H](C(C)C)C(=O)N1C | 0.057 (≈ 0.0381 µM) | 0.11 (≈ 0.0736 µM) | 0.048 (≈ 0.0321 µM)
C/C=C/C[C@@H](C)[C@@H](O)[C@H]1C(=O)N[C@@H](CC)C(=O)N(C)CC(=O)N(C)[C@@H](CC(C)C)C(=O)N[C@@H](C(C)C)C(=O)N(C)[C@@H](CC(C)C)C(=O)N[C@@H](C)C(=O)N2CC(=O)OC[C@@H]2C(=O)N(C)[C@@H](CC(C)C)C(=O)N(C)[C@@H](CC(C)C)C(=O)N(C)[C@@H](C(C)C)C(=O)N1C | 0.024 (≈ 0.0191 µM) | 0.167 (≈ 0.133 µM) | –
C/C=C/C[C@@H](C)[C@@H](O)[C@H]1C(=O)N[C@@H](CC)C(=O)N(C)CC(=O)N(C)[C@@H](CC(C)C)C(=O)N[C@@H](C(C)C)C(=O)N(C)[C@@H](CC(C)C)C(=O)N[C@@H](C)C(=O)N[C@H](COCC(=O)O)C(=O)N(C)[C@@H](CC(C)C)C(=O)N(C)[C@@H](CC(C)C)C(=O)N(C)[C@@H](C(C)C)C(=O)N1C | 0.53 (≈ 0.415 µM) | 0.44 (≈ 0.345 µM) | 0.48 (≈ 0.376 µM)
C/C=C/C[C@@H](C)[C@@H](O)[C@H]1C(=O)N[C@@H](CC)C(=O)N(C)CC(=O)N(C)[C@@H](CC(C)C)C(=O)N[C@@H](C(C)C)C(=O)N(C)[C@@H](CC(C)C)C(=O)N[C@@H](C)C(=O)N[C@H](COCC(=O)OC)C(=O)N(C)[C@@H](CC(C)C)C(=O)N(C)[C@@H](CC(C)C)C(=O)N(C)[C@@H](C(C)C)C(=O)N1C | – | 0.044 (≈ 0.0341 µM) | 0.065 (≈ 0.0504 µM)
C/C=C/C[C@@H](C)[C@@H](O)[C@H]1C(=O)N[C@@H](CC)C(=O)N(C)CC(=O)N(C)[C@@H](CC(C)C)C(=O)N[C@@H](C(C)C)C(=O)N(C)[C@@H](CC(C)C)C(=O)N[C@@H](C)C(=O)N[C@H](COCCCCO)C(=O)N(C)[C@@H](CC(C)C)C(=O)N(C)[C@@H](CC(C)C)C(=O)N(C)[C@@H](C(C)C)C(=O)N1C | – | 0.094 (≈ 0.0728 µM) | 0.09 (≈ 0.0697 µM)
C/C=C/C[C@@H](C)[C@@H](O)[C@H]1C(=O)N[C@@H](CC)C(=O)N(C)CC(=O)N(C)[C@@H](CC(C)C)C(=O)N[C@@H](C(C)C)C(=O)N(C)[C@@H](CC(C)C)C(=O)N[C@@H](C)C(=O)N[C@H](COC/C=C/CBr)C(=O)N(C)[C@@H](CC(C)C)C(=O)N(C)[C@@H](CC(C)C)C(=O)N(C)[C@@H](C(C)C)C(=O)N1C | – | 0.09 (≈ 0.0666 µM) | 0.24 (≈ 0.178 µM)
C/C=C/C[C@@H](C)[C@@H](O)[C@H]1C(=O)N[C@@H](CC)C(=O)N(C)CC(=O)N(C)[C@@H](CC(C)C)C(=O)N[C@@H](C(C)C)C(=O)N(C)[C@@H](CC(C)C)C(=O)N[C@@H](C)C(=O)N[C@H](COCCOS(=O)(=O)c2ccc(C)cc2)C(=O)N(C)[C@@H](CC(C)C)C(=O)N(C)[C@@H](CC(C)C)C(=O)N(C)[C@@H](C(C)C)C(=O)N1C | 0.014 (≈ 0.00988 µM) | 0.05 (≈ 0.0353 µM) | –
C/C=C/C[C@@H](C)[C@@H](O)[C@H]1C(=O)N[C@@H](CC)C(=O)N(C)CC(=O)N(C)[C@@H](CC(C)C)C(=O)N[C@@H](C(C)C)C(=O)N(C)[C@@H](CC(C)C)C(=O)N[C@@H](C)C(=O)N[C@H](COC/C=C/COC(C)=O)C(=O)N(C)[C@@H](CC(C)C)C(=O)N(C)[C@@H](CC(C)C)C(=O)N(C)[C@@H](C(C)C)C(=O)N1C | – | 0.04 (≈ 0.0301 µM) | 0.04 (≈ 0.0301 µM)
C=C(COC[C@H]1NC(=O)[C@H](C)NC(=O)[C@H](CC(C)C)N(C)C(=O)[C@H](C(C)C)NC(=O)[C@H](CC(C)C)N(C)C(=O)CN(C)C(=O)[C@H](CC)NC(=O)[C@H]([C@H](O)[C@H](C)C/C=C/C)N(C)C(=O)[C@H](C(C)C)N(C)C(=O)[C@H](CC(C)C)N(C)C(=O)[C@H](CC(C)C)N(C)C1=O)C(=O)OC | 0.1 (≈ 0.0759 µM) | 0.04 (≈ 0.0304 µM) | 0.016 (≈ 0.0122 µM)
C/C=C/C[C@@H](C)[C@@H](O)[C@H]1C(=O)N[C@@H](CC)C(=O)N(C)CC(=O)N(C)[C@@H](CC(C)C)C(=O)N[C@@H](C(C)C)C(=O)N(C)[C@@H](CC(C)C)C(=O)N[C@@H](C)C(=O)N[C@H](COCCC2OCCO2)C(=O)N(C)[C@@H](CC(C)C)C(=O)N(C)[C@@H](CC(C)C)C(=O)N(C)[C@@H](C(C)C)C(=O)N1C | 0.086 (≈ 0.0652 µM) | 0.117 (≈ 0.0887 µM) | 0.105 (≈ 0.0796 µM)
C/C=C/C[C@@H](C)[C@@H](O)[C@H]1C(=O)N[C@@H](CC)C(=O)N(C)CC(=O)N(C)[C@@H](CC(C)C)C(=O)N[C@@H](C(C)C)C(=O)N(C)[C@@H](CC(C)C)C(=O)N[C@@H](C)C(=O)N[C@H](COCCOCCOCC(=O)OC(C)C)C(=O)N(C)[C@@H](CC(C)C)C(=O)N(C)[C@@H](CC(C)C)C(=O)N(C)[C@@H](C(C)C)C(=O)N1C | – | 0.35 (≈ 0.249 µM) | 0.53 (≈ 0.377 µM)
C=C(CO)COC[C@H]1NC(=O)[C@H](C)NC(=O)[C@H](CC(C)C)N(C)C(=O)[C@H](C(C)C)NC(=O)[C@H](CC(C)C)N(C)C(=O)CN(C)C(=O)[C@H](CC)NC(=O)[C@H]([C@H](O)[C@H](C)C/C=C/C)N(C)C(=O)[C@H](C(C)C)N(C)C(=O)[C@H](CC(C)C)N(C)C(=O)[C@H](CC(C)C)N(C)C1=O | 0.048 (≈ 0.0372 µM) | < 0.008 | 0.032 (≈ 0.0248 µM)
C=CCOC[C@H]1NC(=O)[C@H](C)NC(=O)[C@H](CC(C)C)N(C)C(=O)[C@H](C(C)C)NC(=O)[C@H](CC(C)C)N(C)C(=O)CN(C)C(=O)[C@H](CC)NC(=O)[C@H]([C@H](O)[C@H](C)C/C=C/C)N(C)C(=O)[C@H](C(C)C)N(C)C(=O)[C@H](CC(C)C)N(C)C(=O)[C@H](CC(C)C)N(C)C1=O | 0.115 (≈ 0.0914 µM) | 0.088 (≈ 0.0699 µM) | 0.032 (≈ 0.0254 µM)
C/C=C/C[C@@H](C)[C@@H](O)[C@H]1C(=O)N[C@@H](CC)C(=O)N(C)CC(=O)N(C)[C@@H](CC(C)C)C(=O)N[C@@H](C(C)C)C(=O)N(C)[C@@H](CC(C)C)C(=O)N[C@@H](C)C(=O)N[C@H](COCCOC(C)=O)C(=O)N(C)[C@@H](CC(C)C)C(=O)N(C)[C@@H](CC(C)C)C(=O)N(C)[C@@H](C(C)C)C(=O)N1C | 0.012 (≈ 0.0092 µM) | 0.018 (≈ 0.0138 µM) | 0.028 (≈ 0.0215 µM)
C=C(CCl)COC[C@H]1NC(=O)[C@H](C)NC(=O)[C@H](CC(C)C)N(C)C(=O)[C@H](C(C)C)NC(=O)[C@H](CC(C)C)N(C)C(=O)CN(C)C(=O)[C@H](CC)NC(=O)[C@H]([C@H](O)[C@H](C)C/C=C/C)N(C)C(=O)[C@H](C(C)C)N(C)C(=O)[C@H](CC(C)C)N(C)C(=O)[C@H](CC(C)C)N(C)C1=O | > 0.1 | 0.27 (≈ 0.207 µM) | 0.23 (≈ 0.176 µM)
C/C=C/C[C@@H](C)[C@@H](O)[C@H]1C(=O)N[C@@H](CC)C(=O)N(C)CC(=O)N(C)[C@@H](CC(C)C)C(=O)N[C@@H](C(C)C)C(=O)N(C)[C@@H](CC(C)C)C(=O)N[C@@H](C)C(=O)N[C@H](COCCN)C(=O)N(C)[C@@H](CC(C)C)C(=O)N(C)[C@@H](CC(C)C)C(=O)N(C)[C@@H](C(C)C)C(=O)N1C | 0.38 (≈ 0.301 µM) | 0.22 (≈ 0.174 µM) | 0.095 (≈ 0.0753 µM)
C#CCOC[C@H]1NC(=O)[C@H](C)NC(=O)[C@H](CC(C)C)N(C)C(=O)[C@H](C(C)C)NC(=O)[C@H](CC(C)C)N(C)C(=O)CN(C)C(=O)[C@H](CC)NC(=O)[C@H]([C@H](O)[C@H](C)C/C=C/C)N(C)C(=O)[C@H](C(C)C)N(C)C(=O)[C@H](CC(C)C)N(C)C(=O)[C@H](CC(C)C)N(C)C1=O | 0.09 (≈ 0.0716 µM) | 0.072 (≈ 0.0573 µM) | 0.036 (≈ 0.0286 µM)
C/C=C/C[C@@H](C)[C@@H](O)[C@H]1C(=O)N[C@@H](CC)C(=O)N(C)CC(=O)N(C)[C@@H](CC(C)C)C(=O)N[C@@H](C(C)C)C(=O)N(C)[C@@H](CC(C)C)C(=O)N[C@@H](C)C(=O)N2CCOC[C@@H]2C(=O)N(C)[C@@H](CC(C)C)C(=O)N(C)[C@@H](CC(C)C)C(=O)N(C)[C@@H](C(C)C)C(=O)N1C | 0.003 (≈ 0.00241 µM) | 0.006 (≈ 0.00482 µM) | –
C/C=C/C[C@@H](C)[C@@H](O)[C@H]1C(=O)N[C@@H](CC)C(=O)N(C)CC(=O)N(C)[C@@H](CC(C)C)C(=O)N[C@@H](C(C)C)C(=O)N(C)[C@@H](CC(C)C)C(=O)N[C@@H](C)C(=O)N[C@H](COCCN=[N+]=[N-])C(=O)N(C)[C@@H](CC(C)C)C(=O)N(C)[C@@H](CC(C)C)C(=O)N(C)[C@@H](C(C)C)C(=O)N1C | – | 0.11 (≈ 0.0854 µM) | 0.087 (≈ 0.0676 µM)
C=C(COC[C@H]1NC(=O)[C@H](C)NC(=O)[C@H](CC(C)C)N(C)C(=O)[C@H](C(C)C)NC(=O)[C@H](CC(C)C)N(C)C(=O)CN(C)C(=O)[C@H](CC)NC(=O)[C@H]([C@H](O)[C@H](C)C/C=C/C)N(C)C(=O)[C@H](C(C)C)N(C)C(=O)[C@H](CC(C)C)N(C)C(=O)[C@H](CC(C)C)N(C)C1=O)CO[Si](C)(C)C(C)(C)C | > 1 | 0.45 (≈ 0.321 µM) | > 1
C=C1COC[C@@H]2C(=O)N(C)[C@@H](CC(C)C)C(=O)N(C)[C@@H](CC(C)C)C(=O)N(C)[C@@H](C(C)C)C(=O)N(C)[C@@H]([C@H](O)[C@H](C)C/C=C/C)C(=O)N[C@@H](CC)C(=O)N(C)CC(=O)N(C)[C@@H](CC(C)C)C(=O)N[C@@H](C(C)C)C(=O)N(C)[C@@H](CC(C)C)C(=O)N[C@@H](C)C(=O)N2C1 | 0.012 (≈ 0.00944 µM) | 0.036 (≈ 0.0283 µM) | –
C/C=C/C[C@@H](C)[C@@H](O)[C@H]1C(=O)N[C@@H](CC)C(=O)N(C)CC(=O)N(C)[C@@H](CC(C)C)C(=O)N[C@@H](C(C)C)C(=O)N(C)[C@@H](CC(C)C)C(=O)N[C@@H](C)C(=O)N2CC(OCC)OC[C@@H]2C(=O)N(C)[C@@H](CC(C)C)C(=O)N(C)[C@@H](CC(C)C)C(=O)N(C)[C@@H](C(C)C)C(=O)N1C (mixture of isomers) | 0.01 | 0.04 | –
